ChEMBL document CHEMBL1144871, “Synthesis of substituted 6-anilinouracils and their inhibition of DNA polymerase IIIC and Gram-positive bacterial growth” (J Med Chem, 2003)
Converted amounts (≈) assume the structure as drawn.

Experiments:
[1] = test system: Bacillus subtilis; test: Antibacterial activity against Bacillus subtilis was determined; assay type: functional
[2] = test system: Staphylococcus aureus; test: Antibacterial activity against methicillin-resistant strain of Staphylococcus aureus(MRSA B42876) was determined; assay type: functional
Summary of the method: (§1)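 MIC by broth microdilution. Log-phase cultures in Luria broth, seeded at (3-7) × 10⁵ CFU/mL stocks. Compound from DMSO stock, 2-fold serial dilutions giving five concentrations from 20 to 1.25 µg/mL, final 1% DMSO, with untreated and DMSO controls. Duplicate assays, 37 °C for 16 to 24 h, growth read as OD 600 nm. MIC is the averaged lowest concentration preventing growth.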

[3] = test system: Enterococcus faecalis; test: Antibacterial activity against Enterococcus faecalis was determined; assay type: functional; summary of the method: as §1
[4] = test system: Enterococcus faecium; test: Antibacterial activity against Enterococcus faecium was determined; assay type: functional, enterococcus fecium
Summary of the method: (§2)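 Broth microdilution MIC. Log-phase cultures grown in Luria broth; wells seeded from stocks at (3-7) × 10⁵ CFU/mL. DMSO stocks diluted 2-fold to five concentrations, 20 to 1.25 µg/mL, plus untreated control; 1% DMSO final in all wells. Duplicate assays, 37 °C for 16 to 24 h, growth read as OD600. MIC taken as lowest concentration preventing growth, averaged.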

[5] = biological target: DNA polymerase III PolC-type (Bacillus subtilis (strain 168), UniProt P13267); test: Inhibitory activity against DNA polymerase IIIC from Bacillus subtilis was determined
Chain of DNA polymerase III PolC-type (P13267 whole entry, the tested form may be a part): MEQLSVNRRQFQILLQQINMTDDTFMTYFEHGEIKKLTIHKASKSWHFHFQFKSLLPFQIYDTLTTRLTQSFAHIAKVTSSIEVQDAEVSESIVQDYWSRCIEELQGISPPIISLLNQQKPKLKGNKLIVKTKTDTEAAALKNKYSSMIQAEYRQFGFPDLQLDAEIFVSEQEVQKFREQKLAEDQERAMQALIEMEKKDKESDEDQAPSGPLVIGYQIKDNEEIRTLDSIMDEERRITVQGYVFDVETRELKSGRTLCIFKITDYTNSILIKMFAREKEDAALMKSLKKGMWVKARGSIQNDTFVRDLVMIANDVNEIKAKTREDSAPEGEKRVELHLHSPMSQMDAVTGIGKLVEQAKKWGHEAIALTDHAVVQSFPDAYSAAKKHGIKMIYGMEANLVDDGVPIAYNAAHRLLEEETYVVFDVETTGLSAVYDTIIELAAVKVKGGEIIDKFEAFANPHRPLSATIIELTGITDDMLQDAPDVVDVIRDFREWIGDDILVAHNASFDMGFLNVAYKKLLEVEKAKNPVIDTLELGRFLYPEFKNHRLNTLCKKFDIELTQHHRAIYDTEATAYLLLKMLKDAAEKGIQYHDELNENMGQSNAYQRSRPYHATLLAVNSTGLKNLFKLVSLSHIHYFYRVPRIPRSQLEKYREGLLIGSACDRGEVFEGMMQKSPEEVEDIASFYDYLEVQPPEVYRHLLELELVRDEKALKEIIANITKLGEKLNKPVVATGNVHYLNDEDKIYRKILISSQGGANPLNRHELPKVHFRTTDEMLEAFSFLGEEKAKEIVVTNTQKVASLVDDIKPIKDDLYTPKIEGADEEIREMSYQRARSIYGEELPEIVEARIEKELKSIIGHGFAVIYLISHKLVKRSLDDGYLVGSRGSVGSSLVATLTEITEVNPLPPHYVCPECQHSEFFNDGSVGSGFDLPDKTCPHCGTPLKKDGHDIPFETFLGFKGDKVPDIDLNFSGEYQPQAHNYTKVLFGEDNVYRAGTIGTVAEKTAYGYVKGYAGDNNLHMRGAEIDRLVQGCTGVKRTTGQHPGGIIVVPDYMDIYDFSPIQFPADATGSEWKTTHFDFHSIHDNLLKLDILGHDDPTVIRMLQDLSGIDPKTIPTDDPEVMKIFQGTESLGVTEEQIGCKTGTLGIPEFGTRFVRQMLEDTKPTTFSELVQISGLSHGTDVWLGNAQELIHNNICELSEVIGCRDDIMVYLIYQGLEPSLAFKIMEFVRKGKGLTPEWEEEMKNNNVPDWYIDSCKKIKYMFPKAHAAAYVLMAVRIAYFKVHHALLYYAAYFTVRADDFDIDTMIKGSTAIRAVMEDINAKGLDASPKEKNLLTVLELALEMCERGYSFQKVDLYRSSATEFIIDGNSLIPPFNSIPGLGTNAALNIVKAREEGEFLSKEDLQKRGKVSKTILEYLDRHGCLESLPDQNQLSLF
Summary of the method: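 Homogeneous recombinant B. subtilis pol IIIC, 0.025-0.06 units, added to buffered Mg²⁺/DTT/glycerol mix with dATP, dCTP, dTTP, [³H]dTTP and activated calf thymus DNA, no dGTP ("truncated" assay). Compound serial dilutions in DMSO added before enzyme. 10 min at 30 °C, TCA-pyrophosphate stop, acid-precipitated DNA filtered and scintillation counted. Apparent Ki read directly; duplicates.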

[6] = test system: Escherichia coli; test: Antibacterial activity against Escherichia coli was determined; assay type: functional; summary of the method: as §2
[7] = test system: Enterococcus faecalis; test: Antibacterial activity against vancomycin-resistant strain of Enterococcus faecalis(VRE) was determined; assay type: functional; summary of the method: as §1
[8] = test system: Staphylococcus aureus; test: Antibacterial activity against Staphylococcus aureus was determined; assay type: functional
[9] = test system: Staphylococcus aureus; test: Antibacterial activity against Staphylococcus aureus(smith) was determined; assay type: functional

SMILES	MIC [1] [µg/mL]	MIC [2] [µg/mL]	MIC [3] [µg/mL]	MIC [4] [µg/mL]	Ki [5] [nM]	MIC [6] [µg/mL]	MIC [7] [µg/mL]	MIC [8] [µg/mL]	MIC [9] [µg/mL]
C=Cc1cc(Nc2cc(=O)n(CCCCOC)c(=O)[nH]2)ccc1C	< 1.25	10 (≈ 30.4 µM)	10 (≈ 30.4 µM)	5 (≈ 15.2 µM)	560	> 20	10 (≈ 30.4 µM)	5 (≈ 15.2 µM)	5 (≈ 15.2 µM)
COCCCCn1c(=O)cc(Nc2ccc(C)c(C(C)=O)c2)[nH]c1=O	> 20		> 20	> 20	3260	> 20		> 20	> 20
CCc1cc(Nc2cc(=O)n(CCCCN3CCN(c4ncccn4)CC3)c(=O)[nH]2)ccc1C		10 (≈ 21.6 µM)	5 (≈ 10.8 µM)	5 (≈ 10.8 µM)		> 20	5 (≈ 10.8 µM)		10 (≈ 21.6 µM)
COCCCCn1c(=O)cc(Nc2ccc(C)c(CC#N)c2)[nH]c1=O	20 (≈ 58.4 µM)		> 20	20 (≈ 58.4 µM)	1020	> 20		> 20	20 (≈ 58.4 µM)
CCc1cc(Nc2cc(=O)n(CCCCN3CCSCC3)c(=O)[nH]2)ccc1C		20 (≈ 49.7 µM)	5 (≈ 12.4 µM)	5 (≈ 12.4 µM)		> 20	5 (≈ 12.4 µM)	20 (≈ 49.7 µM)	
CCc1cc(Nc2cc(=O)n(CCCCN3CCOCC3)c(=O)[nH]2)ccc1C						> 20			
COCCCCn1c(=O)cc(Nc2ccc(C)c(C(C)O)c2)[nH]c1=O (stereo not drawn)	> 20		> 20	> 20	2100	> 20		> 20	> 20
COCCCCn1c(=O)cc(Nc2ccc(C)c(C)c2)[nH]c1=O	2.5 (≈ 7.88 µM)	10 (≈ 31.5 µM)	10 (≈ 31.5 µM)	20 (≈ 63 µM)	550	> 20	10 (≈ 31.5 µM)	20 (≈ 63 µM)	10 (≈ 31.5 µM)
COCCCCn1c(=O)cc(Nc2ccc(C)c(CS)c2)[nH]c1=O	> 20		> 20	> 20	180	> 20		> 20	> 20
COCCCCn1c(=O)cc(Nc2ccc(C)c(CO)c2)[nH]c1=O	> 20		> 20	> 20	20000	> 20		> 20	> 20
CCOC1CN(CCCCn2c(=O)cc(Nc3ccc(C)c(CC)c3)[nH]c2=O)CCO1 (stereo not drawn)	2.5 (≈ 5.81 µM)	20 (≈ 46.5 µM)	10 (≈ 23.2 µM)	20 (≈ 46.5 µM)	43	> 20	10 (≈ 23.2 µM)	10 (≈ 23.2 µM)	20 (≈ 46.5 µM)
CN[C@H](CC(C)C)C(=O)N[C@H]1C(=O)N[C@@H](CC(N)=O)C(=O)N[C@H]2C(=O)N[C@H]3C(=O)N[C@H](C(=O)N[C@H](C(=O)O)c4cc(O)cc(O)c4-c4cc3ccc4O)[C@H](O)c3ccc(c(Cl)c3)Oc3cc2cc(c3O[C@@H]2O[C@H](CO)[C@@H](O)[C@H](O)[C@H]2O[C@H]2C[C@](C)(N)[C@H](O)[C@H](C)O2)Oc2ccc(cc2Cl)[C@H]1O [VANCOMYCIN]						> 20	> 20		
CCOC(=O)CC1CN(CCCCn2c(=O)cc(Nc3ccc(C)c(CC)c3)[nH]c2=O)CCO1 (stereo not drawn)	5 (≈ 10.6 µM)	20 (≈ 42.3 µM)	> 20	10 (≈ 21.2 µM)	26	> 20		20 (≈ 42.3 µM)	20 (≈ 42.3 µM)
CCc1cc(Nc2cc(=O)n(CCCCN3CCN(C(=O)c4ccco4)CC3)c(=O)[nH]2)ccc1C		20 (≈ 41.7 µM)	5 (≈ 10.4 µM)	10 (≈ 20.9 µM)		> 20	10 (≈ 20.9 µM)		5 (≈ 10.4 µM)
CCc1cc(Nc2cc(=O)n(CCCCN3CCN(Cc4ccccc4)CC3)c(=O)[nH]2)ccc1C	20 (≈ 42 µM)	10 (≈ 21 µM)	10 (≈ 21 µM)	10 (≈ 21 µM)	22	> 20	5 (≈ 10.5 µM)	20 (≈ 42 µM)	10 (≈ 21 µM)
COCCCCn1c(=O)cc(Nc2ccc(C)c(C(C)Cl)c2)[nH]c1=O (stereo not drawn)	> 20		> 20	> 20	6470	> 20		> 20	> 20
CCc1cc(Nc2cc(=O)n(CCCCOC)c(=O)[nH]2)ccc1C					88	> 20	2.5 (≈ 7.54 µM)		
CCc1cc(Nc2cc(=O)n(CCCCN=[N+]=[N-])c(=O)[nH]2)ccc1C	< 1.25	> 20	5 (≈ 14.6 µM)	< 1.25	120	> 20	2.5 (≈ 7.3 µM)	2.5 (≈ 7.3 µM)	2.5 (≈ 7.3 µM)

SMILES	MIC [1] [µg/mL]	MIC [2] [µg/mL]	MIC [3] [µg/mL]	MIC [4] [µg/mL]	Ki [5] [nM]	MIC [6] [µg/mL]	MIC [7] [µg/mL]	MIC [8] [µg/mL]	MIC [9] [µg/mL]
COCCCCn1c(=O)cc(Nc2ccc(C)c(CSC#N)c2)[nH]c1=O	> 20		> 20	> 20	60	> 20		> 20	> 20
CCc1cc(Nc2cc(=O)n(CCCCN3CCCCC3)c(=O)[nH]2)ccc1C	10 (≈ 26 µM)	40 (≈ 104 µM)	20 (≈ 52 µM)	20 (≈ 52 µM)	28	> 20	10 (≈ 26 µM)	20 (≈ 52 µM)	40 (≈ 104 µM)
CCc1cc(Nc2cc(=O)n(CCCCN3CCNCC3)c(=O)[nH]2)ccc1C.Cl.Cl	20		> 20	> 20	30	> 20		> 20	> 20
COCCCCn1c(=O)cc(Nc2ccc(C)c(I)c2)[nH]c1=O	5 (≈ 11.6 µM)	5 (≈ 11.6 µM)	10 (≈ 23.3 µM)	10 (≈ 23.3 µM)	310	> 20	5 (≈ 11.6 µM)	10 (≈ 23.3 µM)	5 (≈ 11.6 µM)
CCc1cc(Nc2cc(=O)n(CCCCN3CCC(O)(c4ccccc4)CC3)c(=O)[nH]2)ccc1C	20 (≈ 42 µM)	20 (≈ 42 µM)	20 (≈ 42 µM)	10 (≈ 21 µM)	67	> 20	10 (≈ 21 µM)	20 (≈ 42 µM)	20 (≈ 42 µM)
Cc1ccc(Nc2cc(=O)n(CCCCO)c(=O)[nH]2)cc1I	5 (≈ 12 µM)	5 (≈ 12 µM)	5 (≈ 12 µM)	5 (≈ 12 µM)	67	> 20	2.5 (≈ 6.02 µM)	10 (≈ 24.1 µM)	5 (≈ 12 µM)
CCc1cc(Nc2cc(=O)n(CCCCN3CCN(c4ccc(F)cc4)CC3)c(=O)[nH]2)ccc1C		20 (≈ 41.7 µM)	10 (≈ 20.9 µM)	5 (≈ 10.4 µM)		> 20	5 (≈ 10.4 µM)	10 (≈ 20.9 µM)	
CCc1cc(Nc2cc(=O)n(CCCCN)c(=O)[nH]2)ccc1C.Cl					62	> 20			
CCc1cc(Nc2cc(=O)n(CCCCO)c(=O)[nH]2)ccc1C				2.5 (≈ 7.88 µM)	63	> 20	2.5 (≈ 7.88 µM)		
COCCCCn1c(=O)cc(Nc2ccc(C)c(Br)c2)[nH]c1=O	2.5 (≈ 6.54 µM)	5 (≈ 13.1 µM)	5 (≈ 13.1 µM)	5 (≈ 13.1 µM)	129	> 20	2.5 (≈ 6.54 µM)	5 (≈ 13.1 µM)	2.5 (≈ 6.54 µM)
O=C(O)c1cn(C2CC2)c2cc(N3CCNCC3)c(F)cc2c1=O [CIPROFLOXACIN]						0.313 (≈ 0.945 µM)	20 (≈ 60.4 µM)		
C=C(C)c1cc(Nc2cc(=O)n(CCCCOC)c(=O)[nH]2)ccc1C	2.5 (≈ 7.28 µM)	> 20	20 (≈ 58.2 µM)	20 (≈ 58.2 µM)	565	> 20	20 (≈ 58.2 µM)	20 (≈ 58.2 µM)	10 (≈ 29.1 µM)
COCCCCn1c(=O)cc(Nc2ccc(C)c(Cl)c2)[nH]c1=O	< 1.25	> 20	5 (≈ 14.8 µM)	5 (≈ 14.8 µM)	42	> 20	5 (≈ 14.8 µM)	10 (≈ 29.6 µM)	5 (≈ 14.8 µM)
COCCCCn1c(=O)cc(Nc2ccc(C)c(CCl)c2)[nH]c1=O	5 (≈ 14.2 µM)	20 (≈ 56.8 µM)	> 20	> 20	40	> 20		20 (≈ 56.8 µM)	20 (≈ 56.8 µM)
CCc1cc(Nc2cc(=O)n(CCCCN3CCC(O)(c4ccc(Cl)c(C(F)(F)F)c4)CC3)c(=O)[nH]2)ccc1C				2.5 (≈ 4.32 µM)		> 20	2.5 (≈ 4.32 µM)		
CCc1cc(Nc2cc(=O)n(CCCCI)c(=O)[nH]2)ccc1C	> 20		> 20	> 20	140	> 20		> 20	> 20
COCCCCn1c(=O)cc(NCc2ccc(Cl)c(Cl)c2)[nH]c1=O	3.75 (≈ 10.1 µM)	20 (≈ 53.7 µM)	5 (≈ 13.4 µM)	5 (≈ 13.4 µM)	80	> 20	5 (≈ 13.4 µM)	10 (≈ 26.9 µM)	5 (≈ 13.4 µM)
CCc1cc(Nc2cc(=O)n(CCCCN3CCC(O)(c4ccc(Cl)cc4)CC3)c(=O)[nH]2)ccc1C		5 (≈ 9.78 µM)	5 (≈ 9.78 µM)	5 (≈ 9.78 µM)		> 20	10 (≈ 19.6 µM)		5 (≈ 9.78 µM)
